An excerpt weighted towards active compounds, which were near 1.8% of everything screened.
SUMO1 PPI mod: SUMO1-SIM interaction modulation; P63165; SUMO1 binding to a labelled peptide, TR-FRET, 1 h; inhibition, % at 20 µM; 0.33% of 360,000 active; AID 602429; in the data active = inhibition above about 37%
Target sequence (P63165 whole entry, looked up): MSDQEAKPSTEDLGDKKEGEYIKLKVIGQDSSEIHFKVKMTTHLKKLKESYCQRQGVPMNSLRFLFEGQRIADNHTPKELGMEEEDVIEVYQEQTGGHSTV
DNMT1 inh: inhibitors of human DNMT1; DNMT1 molecular beacon, Hinp1I cleavage, fluorescence; inhibition (reported as % activation of signal), % at 10 µM; 0.83% of 360,000 active; AID 588458; in the data active = inhibition above about 50%
STEP block: STEP (human) phosphatase inhibition. 0.25% of 360,000 active. recombinant STEP, OMFP fluorogenic substrate, fluorescence. P54829. AID 588621. inhibition, % at 20 µM;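 active = inhibition at 20 µM, scaled per plate between control wells, above about 37%, limit read from the data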;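 note: 0% = DMSO with enzyme and substrate and 100% = substrate only without enzyme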
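Test system: STEP tyrosine phosphatase / Reagent: OMFP at 25 µM / Doses: 20 µM, 1% DMSO / Read-out: percent inhibition scaled to no-enzyme and uninhibited-enzyme controls, plate-pattern corrected / Detection: FITC-channel fluorescence of OMFP product / Medium: Bis-Tris buffer pH 6.0, 2.5 mM DTT, 0.005% Tween 20 / Schedule: 20 min at room temperature, dark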
Scp-1 inhibitor: blocks human Scp-1 phosphatase activity; Q9GZU7; Recombinant Scp1, phosphopeptide, malachite green phosphate absorbance; inhibition, % at 20 µM; 0.88% of 340,000 active; AID 493091;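 active = inhibition above about 50% at 20 µM, limit read from the data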;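 note: plate controls were DMSO wells with enzyme for no effect and wells lacking enzyme for full effect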
Target sequence (Q9GZU7 76-261 limits assumed): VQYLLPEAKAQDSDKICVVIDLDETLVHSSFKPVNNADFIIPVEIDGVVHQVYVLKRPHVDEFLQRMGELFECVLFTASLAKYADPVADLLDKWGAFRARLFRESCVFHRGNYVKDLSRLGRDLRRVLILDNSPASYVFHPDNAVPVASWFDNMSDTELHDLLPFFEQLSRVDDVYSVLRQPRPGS
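Material – SCP-1 phosphatase catalytic domain, residues 76-261 · Buffer or medium – Acidic Tris acetate buffer with magnesium and detergent · Also added – Phospho 17-mer peptide substrate · Compound – single 20 µM dose, 1% DMSO · Times – 45 min room-temperature reaction, 5 min colour, 30 min stabiliser · Technique – Phosphate-binding colour reagent, absorbance read at 630 nm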
LMPTP inh: blocks human LMPTP phosphatase | inhibition, % at 20 µM | recombinant LMPTP-A, OMFP fluorogenic substrate, fluorescence intensity | AID 651560 | 0.22% of 360,000 active;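 active = compounds that cut the enzyme signal by at least half of the control window in the single-dose screen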;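 note: plate controls were DMSO wells with enzyme plus substrate for no effect and substrate without enzyme for full effect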
Target sequence (P24666 whole entry, looked up): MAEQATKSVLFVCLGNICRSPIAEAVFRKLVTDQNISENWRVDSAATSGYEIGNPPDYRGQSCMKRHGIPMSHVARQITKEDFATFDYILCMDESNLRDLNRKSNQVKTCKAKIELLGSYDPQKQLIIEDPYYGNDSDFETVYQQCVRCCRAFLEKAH
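Material: LMPTP-A; amount: 0.625 nM enzyme; doses: single 20 µM dose; times: reaction 50 min, room temperature, dark; technique: fluorescence intensity of OMFP turnover product; benchmarks: no-enzyme and uninhibited controls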
DNMT1 inh conf: confirmation of human DNMT1 inhibitors; shares compounds with DNMT1 inh; DNMT1 molecular beacon HinP1I cleavage, fluorescence; inhibition, % at 10 µM; 8% of 2,300 active; AID 602385;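 active = average inhibition of at least 30% in the single-concentration confirmation test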
DNMT1 interf: shows spectral interference in the DNMT1 beacon assay; shares compounds with DNMT1 inh; DNMT1 molecular beacon spectral interference counterscreen, fluorescence 485/520; activation (fluorescence interference), % at 10 µM; 1% of 2,300 active; AID 602387;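 active = activation of at least 30% at 10 µM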;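 note: DNMT1 catalytic domain with a HinP1I cleavage step and a FAM/dabcyl DNA beacon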
An asterisk follows results filed as active.

For O=C(O)c1cccc2[nH]c(C(F)(F)F)nc12 the results were SUMO1 PPI mod 0, DNMT1 inh 1, STEP block 0, Scp-1 inhibitor 3 and LMPTP inh -1.
CCOC(=O)CN(c1ccccc1C)S(=O)(=O)c1ccc(Cl)cc1 was read as SUMO1 PPI mod 3, DNMT1 inh 1, STEP block 2, Scp-1 inhibitor -10 and LMPTP inh 0.
Screening O=C1NC(c2cccs2)Nc2ccccc21 (configuration not stated) returned SUMO1 PPI mod -5, DNMT1 inh 64*, STEP block -4, Scp-1 inhibitor -12, LMPTP inh 0, DNMT1 inh conf 2 and DNMT1 interf 0.
COc1cccc(N(C(=O)Cn2nnc(-c3cccs3)n2)C(C(=O)NC2CCCCC2)c2ccncc2)c1 (configuration not stated) was read as SUMO1 PPI mod 2, DNMT1 inh 68*, STEP block -2, Scp-1 inhibitor -11, LMPTP inh 2, DNMT1 inh conf 0 and DNMT1 interf -2.
`Nc1c(C(=O)NCc2ccc3c(c2)OCO3)c2nc3ccccc3nc2n1CCCN1CCOCC1` gave SUMO1 PPI mod 47*, DNMT1 inh 62*, STEP block 15, Scp-1 inhibitor -4, LMPTP inh -2, DNMT1 inh conf 10 and DNMT1 interf 10.
`Cc1ccc(NC(=O)COc2ccc(/C=C3/SC(=Nc4ccccc4)N(Cc4cccnc4)C3=O)cc2)cc1` gave SUMO1 PPI mod -3, DNMT1 inh 61*, STEP block 0, Scp-1 inhibitor 7, LMPTP inh -1, DNMT1 inh conf -1 and DNMT1 interf -8.
O=C(Nc1cccc(Cl)c1)Nc1nnc(-c2ccncc2)s1 was read as SUMO1 PPI mod 7, DNMT1 inh 30, STEP block 8, Scp-1 inhibitor -7 and LMPTP inh 40.
Screening CCn1cc(Br)c(C(=O)Nc2sc3c(c2C(N)=O)CCCC3)n1 returned SUMO1 PPI mod 4, DNMT1 inh 68*, STEP block 2, Scp-1 inhibitor -7, LMPTP inh 9, DNMT1 inh conf 2 and DNMT1 interf -3.
O=C(NCc1ccco1)c1cc2cc3ccc(Cl)cc3nc2o1 was read as SUMO1 PPI mod -14, DNMT1 inh 18, STEP block 0, Scp-1 inhibitor 0 and LMPTP inh -1.
`CCN(c1ccccc1)S(=O)(=O)c1cc(NC(=O)CSc2n[nH]c(=O)[nH]c2=O)ccc1Cl` gave SUMO1 PPI mod 4, DNMT1 inh 65*, STEP block 0, Scp-1 inhibitor 0, LMPTP inh 0, DNMT1 inh conf 3 and DNMT1 interf 8.
Screening O=C1Nc2ccccc2/C1=C/c1cccnc1 returned SUMO1 PPI mod -7, DNMT1 inh -2, STEP block 0, Scp-1 inhibitor 4 and LMPTP inh 0.
Screening COc1ccc(NC(=O)CSc2ccc3c4c(cccc24)C(=O)c2ccccc2-3)cc1 returned SUMO1 PPI mod -10, DNMT1 inh 61*, STEP block 0, Scp-1 inhibitor -7, LMPTP inh 3, DNMT1 inh conf 5 and DNMT1 interf 1.
Screening O=C(NCC1CCCN(Cc2cccc(C(F)(F)F)c2)C1)c1ccc(F)cc1 (configuration not stated) returned SUMO1 PPI mod -3, DNMT1 inh 132*, STEP block -2, Scp-1 inhibitor 0, LMPTP inh -1, DNMT1 inh conf 2 and DNMT1 interf 0.
For CCCN(C)C1CN(Cc2cn(Cc3ccccc3)nn2)S(=O)(=O)C1 (configuration not stated) the results were SUMO1 PPI mod 1 and LMPTP inh 0.
Screening CCOc1ccc(/C=C/C(=O)c2cc(Br)ccc(=O)c2O)cc1 returned SUMO1 PPI mod 0, DNMT1 inh 68*, STEP block 5, Scp-1 inhibitor -4, LMPTP inh 12, DNMT1 inh conf 10 and DNMT1 interf 4.
`Cc1ccc(NC(=O)CSc2nnc(-c3ccco3)c(-c3ccco3)n2)cc1` gave SUMO1 PPI mod 19, DNMT1 inh 92*, STEP block 6, Scp-1 inhibitor 57*, LMPTP inh 8, DNMT1 inh conf 7 and DNMT1 interf 7.
Screening CCCN(CC(=O)Nc1ccccc1OC)C(=O)c1ccncc1 returned SUMO1 PPI mod 1, DNMT1 inh 1, STEP block -1, Scp-1 inhibitor -6 and LMPTP inh -1.
Cc1c(CC(=O)O)c(=O)oc2c(C)c(OCc3ccccc3)ccc12 was read as SUMO1 PPI mod 3, DNMT1 inh -2, STEP block 0, Scp-1 inhibitor -23 and LMPTP inh -2.
O=C(Nc1ccc(-c2nc3ncccc3o2)cc1)c1ccc([N+](=O)[O-])o1 was read as SUMO1 PPI mod -17, DNMT1 inh 50*, STEP block 5, Scp-1 inhibitor -2, LMPTP inh 4, DNMT1 inh conf -2 and DNMT1 interf -1.
Screening O=C(Nc1ccc(Cl)cn1)c1cc2c(s1)-c1ccccc1OC2 returned SUMO1 PPI mod -6, DNMT1 inh 56*, STEP block -2, Scp-1 inhibitor -7, LMPTP inh 0, DNMT1 inh conf 0 and DNMT1 interf 0.
CC(C)(C)C(=O)c1c(N)[nH]c(C(=O)c2ccccc2)c1-c1ccc(Br)cc1 was read as SUMO1 PPI mod 4 and LMPTP inh -1.
`Cc1c(CCC(=O)NCC(=O)NCC(=O)O)c(=O)oc2cc3oc4c(c3cc12)CCCC4` gave SUMO1 PPI mod 7, DNMT1 inh 1, STEP block 0, Scp-1 inhibitor 1 and LMPTP inh 1.
For CCC(C)(C)C1CCc2[nH]nc(C(=O)NC(C)C)c2C1 (configuration not stated) the results were SUMO1 PPI mod 2, DNMT1 inh 4, STEP block 0, Scp-1 inhibitor -3 and LMPTP inh -1.
For Cc1sc(NC(=O)CSc2nnc(COc3ccccc3)n2C)c(C#N)c1C the results were SUMO1 PPI mod -1, DNMT1 inh 6, STEP block -1, Scp-1 inhibitor -8 and LMPTP inh -1.
`CN(C)c1cccc(C(=O)OCc2cc(=O)oc3cc(O)ccc23)c1` gave SUMO1 PPI mod 15, DNMT1 inh 82*, STEP block 41*, Scp-1 inhibitor 62*, LMPTP inh 22, DNMT1 inh conf 8 and DNMT1 interf 2.

Compound activity deposited in PubChem BioAssay by Sanford-Burnham Center for Chemical Genomics.
